Bioassay records as filed in PubChem BioAssay.
Compounds with a hit are over-represented: about 4% of the library has one in this group of screens.
FGF22 binding = binders of human FGF22 protein, primary screen, FGF22 synaptogenesis inhibitor project, biophysical, thermal shift, single point; recombinant FGF22 thermal shift, SYPRO orange fluorescence; percent of sucrose octasulfate shift, DMSO zero; activity (Tm shift, normalised), % at 9.99 µM; 340,000 tested, 1.5% active; Fibroblast growth factor 22 (Homo sapiens), Q9HCT0;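 active = mean Tm shift, scaled 0 neutral to 100 positive control, at about 1.3% or above, every replicate too, limit read from the data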
Target sequence (Q9HCT0 whole entry, looked up): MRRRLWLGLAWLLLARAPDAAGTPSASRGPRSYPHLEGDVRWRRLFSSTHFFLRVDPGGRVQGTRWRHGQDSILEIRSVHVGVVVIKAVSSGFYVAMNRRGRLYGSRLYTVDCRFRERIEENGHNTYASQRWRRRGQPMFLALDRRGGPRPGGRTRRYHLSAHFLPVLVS
FN deposition inh = inhibitors of fibronectin matrix deposition, primary screen, AH1F cells, Alexa488-fibronectin fluorescence, plate reader | AH1F fibroblasts, overnight | inhibition, % at 12.6 µM | 350,000 tested, 0.086% active | AID 743247, 2014;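 active = mean inhibition across replicates of 30% or more, regardless of how many single replicates reach that level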
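Assay system: AH1F fibroblast monolayer, labelled fibronectin deposition. Amount: 10000 cells per well. Also added: labelled fibronectin 24 nM. Compound: single-point pinned compound. Incubation: cell attachment 1 h, compound and FN exposure overnight. Detection: fluorescence after three HBSS washes, excitation 485 nm, emission 525 nm. Read-out: inhibition of fibronectin deposition signal.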
Ecoli rRNA inh = reduced GFP signal of wild-type E. coli, primary screen, bacterial rRNA inhibitor project, GFP/RFP fluorescence, OD600, single point. E. coli WT GFP vs humanized-ribosome RFP mutants, 24 h; stronger effect = lower value; DMSO median 0, no signal -100. GFP signal change (wild-type ribosome), % (no concentration beside the values). 350,000 tested, 1.6% active;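 active = significant combined selectivity score with lowered wild-type GFP, culture density cut under 30%, mutant RFP and density less affected; inactive = any of these conditions unmet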
E-sel inducer = E-selectin induction in HUVECs, primary screen, imaging, HUVEC, immunofluorescence imaging, single point; P16581; normalized: neutral wells 0, TNF-alpha wells 100; activation, % at 7.58 µM; 260,000 tested, 0.37% active; AID 686992, 2013;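 active = mean E-selectin-positive cell signal at least 10% of the positive control, reached in at least 60% of replicates, without over 20% cell loss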
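Assay system: HUVEC, human umbilical vein endothelial cells / Amount: 3,000 HUVEC/well / Controls: TNF-alpha positive control, DMSO neutral control / Compound dosing: single concentration / Medium: EGM-2 over gelatin coat / Evaluation: percent E-selectin-positive cells / Signal: immunofluorescence imaging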
C2C12 statin = suppressors of statin myotoxicity in C2C12 myotubes, primary screen, cell-based, single point, plate reader; C2C12 myotubes + simvastatin, ATP luminescence, 48 h; scaled: DMSO 0, geranylgeraniol control 100; rescue of ATP level, % at 7.49 µM; 330,000 tested, 0.78% active;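 active = mean ATP rescue above about 67%, or every replicate alone reaching that limit, limit read from the data, passing the limit was not always enough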;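 also: myotubes were challenged with 10 µM simvastatin during compound exposure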
SIRT5 inh = SIRT5 desuccinylase inhibitors, primary screen, biochemical, fluorescence imaging, single point, set 5 | 330,000 tested, 1.1% active | Purified SirT5, succinyl-peptide AMC, trypsin-coupled fluorescence | inhibition, % at 15 µM | NAD-dependent protein deacylase sirtuin-5, mitochondrial (Homo sapiens), Q9NXA8; in the data active = inhibition above about 15%
Target sequence (Q9NXA8 whole entry, looked up): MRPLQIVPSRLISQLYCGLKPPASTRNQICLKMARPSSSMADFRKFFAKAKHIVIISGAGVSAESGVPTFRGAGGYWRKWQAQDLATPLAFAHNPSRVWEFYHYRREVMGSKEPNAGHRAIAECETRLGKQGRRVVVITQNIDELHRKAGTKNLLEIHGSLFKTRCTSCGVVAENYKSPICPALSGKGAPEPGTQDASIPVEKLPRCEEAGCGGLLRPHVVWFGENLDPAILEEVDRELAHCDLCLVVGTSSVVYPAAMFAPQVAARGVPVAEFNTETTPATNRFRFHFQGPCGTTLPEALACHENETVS
A number is an active result.

For COc1cccc(Nc2nc(N)c([N+](=O)[O-])c(NCc3ccccc3)n2)c1 the results were FGF22 binding inactive, FN deposition inh inactive, Ecoli rRNA inh -34 and SIRT5 inh inactive.
`C[C@@H]1CN([C@@H](C)CO)S(=O)(=O)c2ccc(-c3ccc(C#N)cc3)cc2O[C@@H]1CN(C)C` gave FGF22 binding inactive, Ecoli rRNA inh inactive, E-sel inducer inactive, C2C12 statin inactive and SIRT5 inh inactive.
`O=C(c1ccccc1)c1ccc(OCC(O)CN2CCN(S(=O)(=O)N3CCCCC3)CC2)cc1` (configuration not stated) gave C2C12 statin 77.
CC1(c2ccccc2)NC(=O)N(CC(=O)Nc2ccc([N+](=O)[O-])cc2)C1=O (configuration not stated) was read as FGF22 binding 43, FN deposition inh inactive, Ecoli rRNA inh inactive, E-sel inducer inactive, C2C12 statin inactive and SIRT5 inh inactive.
Screening COCCN(C(=O)C(=O)NC1CCCC1)C(C(=O)NC1CCCC1)c1ccccc1F (configuration not stated) returned FGF22 binding 44, FN deposition inh inactive, Ecoli rRNA inh inactive, C2C12 statin inactive and SIRT5 inh inactive.
Screening CO[C@H]1CN(C)C(=O)c2ccc(NC(=O)Nc3ccccc3F)cc2OC[C@@H](C)N(CC2CC2)C[C@H]1C returned FGF22 binding inactive, FN deposition inh inactive, Ecoli rRNA inh inactive, E-sel inducer inactive, C2C12 statin inactive and SIRT5 inh inactive.
`CCCCN(C=O)c1c(CC)nc2ccc(C(=O)N3CCCCC3)cn12` gave FGF22 binding inactive, FN deposition inh inactive, Ecoli rRNA inh inactive, C2C12 statin inactive and SIRT5 inh 44.5.
Screening Nc1c(-c2ccccc2)c(CSc2nc3ccccc3[nH]2)nn1-c1cccc(Cl)c1 returned FGF22 binding inactive, FN deposition inh inactive, E-sel inducer inactive and SIRT5 inh inactive.
C[C@H]1CN([C@@H](C)CO)C(=O)Cc2cc(NC(=O)CCN3CCOCC3)ccc2O[C@H]1CN(C)Cc1ccc(C(=O)Nc2ccccc2N)cc1 was read as FGF22 binding inactive, Ecoli rRNA inh inactive, E-sel inducer inactive and SIRT5 inh inactive.
COc1cc2c(cc1OC)C(=O)Cc1ccc3c(c1CN(C)CC2)OCO3 was read as FGF22 binding inactive, Ecoli rRNA inh inactive, C2C12 statin inactive and SIRT5 inh inactive.
Cc1cccc(C)c1NC(=S)N(CCc1ccncc1)C(C)C was read as FGF22 binding inactive, FN deposition inh inactive, Ecoli rRNA inh inactive, E-sel inducer inactive and SIRT5 inh 16.
COc1ccc(NC(=O)N[C@@H]2CC[C@H](CCn3cc(-c4ccccn4)nn3)O[C@@H]2CO)cc1 was read as FGF22 binding inactive, FN deposition inh inactive, Ecoli rRNA inh inactive, E-sel inducer inactive, C2C12 statin inactive and SIRT5 inh inactive.
`O=C(N/N=C/c1ccc(N2CCOCC2)cc1)c1ccccc1NS(=O)(=O)c1cccs1` gave FGF22 binding inactive, FN deposition inh inactive, Ecoli rRNA inh -40 and E-sel inducer inactive.
Screening CCCNC(=O)Nc1ccc2c(c1)C(=O)N(C)C[C@H](OC)[C@@H](C)CN(Cc1cccnc1)[C@@H](C)CO2 returned FGF22 binding inactive, FN deposition inh inactive, Ecoli rRNA inh inactive, E-sel inducer inactive, C2C12 statin inactive and SIRT5 inh inactive.
For Cc1ccccc1CN1CCN(S(=O)(=O)c2ccc(Cl)s2)CC1 the results were FGF22 binding inactive, FN deposition inh inactive, Ecoli rRNA inh inactive, E-sel inducer 290.4, C2C12 statin inactive and SIRT5 inh inactive.
For CN1C(=O)c2cc(NC(=O)NC3CCCC3)ccc2OC[C@@H]2O[C@@H](CC(=O)NCC3CC3)CC[C@@H]21 the results were FGF22 binding inactive, FN deposition inh inactive, Ecoli rRNA inh inactive, E-sel inducer inactive, C2C12 statin inactive and SIRT5 inh inactive.
`CCOC(=O)C(=O)Nc1sc(C(=O)N(CC)CC)c(C)c1C#N` gave FGF22 binding inactive, FN deposition inh inactive, Ecoli rRNA inh inactive, E-sel inducer inactive and SIRT5 inh inactive.
For COc1cccc(OC)c1OCCCOc1cccc2cccnc12 the results were FGF22 binding inactive, Ecoli rRNA inh -29, E-sel inducer inactive, C2C12 statin inactive and SIRT5 inh inactive.
N#C/C(=C/c1ccccc1)C(=O)NCc1ccccc1 was read as FGF22 binding 44, FN deposition inh inactive, Ecoli rRNA inh inactive, E-sel inducer inactive, C2C12 statin inactive and SIRT5 inh inactive.
Screening C[C@@H]1CCCCO[C@@H](CN(C)S(C)(=O)=O)[C@H](C)CN([C@@H](C)CO)C(=O)c2cc(N(C)C)ccc2O1 returned FGF22 binding inactive, Ecoli rRNA inh inactive, E-sel inducer inactive, C2C12 statin inactive and SIRT5 inh inactive.
For CO[C@@H](CN(C)Cc1ccc2c(c1)OCO2)[C@H](C)CN(C(=O)Nc1ccc(F)cc1)[C@H](C)CO the results were FGF22 binding inactive, FN deposition inh inactive, Ecoli rRNA inh inactive, E-sel inducer inactive, C2C12 statin inactive and SIRT5 inh inactive.
For CCN(CC)C(=O)COc1ccc2oc(-c3ccco3)cc(=O)c2c1 the results were FGF22 binding 43.8, FN deposition inh inactive, Ecoli rRNA inh inactive and SIRT5 inh inactive.
`C[C@@H]1CCCCO[C@H](CN(C)Cc2ccc(C(F)(F)F)cc2)[C@H](C)CN([C@H](C)CO)C(=O)c2cc(NC(=O)c3ccncc3)ccc2O1` gave FGF22 binding inactive, FN deposition inh inactive, Ecoli rRNA inh inactive, E-sel inducer inactive, C2C12 statin inactive and SIRT5 inh 20.
For CN1CCN(C(=O)C[C@H]2CC[C@@H]3[C@H](COC[C@@H](O)CN3C(=O)C3CCCC3)O2)CC1 the results were FGF22 binding inactive, FN deposition inh inactive, Ecoli rRNA inh inactive, E-sel inducer inactive, C2C12 statin inactive and SIRT5 inh inactive.
Screening Cc1ccc(S(=O)(=O)N(C)CCN(C)S(=O)(=O)c2ccc(C)cc2)cc1 returned FGF22 binding 43.2, FN deposition inh inactive, Ecoli rRNA inh inactive, E-sel inducer inactive and C2C12 statin inactive.
COc1ccc(NC(=O)N(C)C[C@@H]2Oc3ccc(NS(=O)(=O)c4ccccc4)cc3CC(=O)N([C@@H](C)CO)C[C@H]2C)cc1 was read as FGF22 binding inactive, Ecoli rRNA inh inactive, E-sel inducer inactive, C2C12 statin inactive and SIRT5 inh inactive.
